Results published in ChEMBL document CHEMBL1149611, “Anti-malarial activity of N6-modified purine analogues” (Bioorg Med Chem, 2007).

What was measured:
Plasmodium falciparum [1] = test: Antimalarial activity against drug-sensitive Plasmodium falciparum 3D7 after 24 hrs; format: functional, organism-based; details: 3D7, 24 h
How it was run: (§1)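 [³H]hypoxanthine incorporation assay. Compounds dissolved in DMSO and serially diluted in assay medium, final DMSO ≤0.01%. P. falciparum culture at 0.5% parasitaemia (65-75% ring stage), 2.5% haematocrit. Incubated 24 h at 37 °C in 5% CO₂, then [³H]hypoxanthine (0.1 µCi/well) added for a further 24 h. Incorporated radioactivity counted by scintillation. IC50 obtained by curve fitting. Chloroquine diphosphate used as standard.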

Plasmodium falciparum [2] = test: Antimalarial activity against chloroquine,pyrimethamine-resistant Plasmodium falciparum K1 after 24 hrs; format: functional, organism-based; details: K1, 24 h; how it was run: as §1
Plasmodium falciparum [3] = test: Antimalarial activity against chloroquine, pyrimethamine and cycloguanil-resistant Plasmodium falciparum VS1 after 24 hrs; format: functional, organism-based; details: VS1, 24 h; how it was run: as §1
KB = test: Cytotoxicity against human KB cells; format: functional
[4] = Selectivity index, ratio of CC50 for human KB cells to IC50 for Plasmodium falciparum 3D7; format: functional
[5] = Selectivity index, ratio of CC50 for human KB cells to IC50 for Plasmodium falciparum K1; format: functional
[6] = Selectivity index, ratio of CC50 for human KB cells to IC50 for Plasmodium falciparum VS1; format: functional
Plasmodium berghei [7] = test: Antiparasitemia activity against Plasmodium berghei infected mice (Mus musculus) at 30 mg/kg peroral dose for 4 days; format: functional; details: route oral
How it was run: (§2)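 Peters' suppressive test: 20 g male CD-1 mice were infected iv with 2×10^6 P. berghei AS-parasitized erythrocytes. Compound was dosed orally, 0.2 mL, in standard suspending formula (0.5% Na carboxymethylcellulose, 0.5% benzyl alcohol, 0.4% Tween 80, 0.9% NaCl) at 2 h and on days 1–4 post-infection. Parasitaemia was read microscopically from Giemsa films on day 5 as % inhibition relative to the untreated group's arithmetic mean.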

Plasmodium berghei [8] = test: Antiparasitemia activity against Plasmodium berghei infected mice (Mus musculus) at 30 mg/kg subcutaneous dose for 4 days; format: functional
How it was run: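 Male CD-1 outbred mice (20 g), infected intravenously with 2×10^6 P. berghei AS parasitized red cells, received subcutaneous 0.2 mL doses in 10% DMSO/0.05% Tween 80 in water at 2 h (day 0) and on days 1, 2, 3 and 4. Day-5 Giemsa blood smears were counted microscopically, and mean group parasitaemia was expressed as % inhibition versus untreated mice.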

Plasmodium berghei [9] = test: Antiparasitemia activity against Plasmodium berghei infected mice (Mus musculus) at 100 mg/kg intravenous dose for 4 days; format: functional
How it was run: (§3)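 CD-1 outbred male mice (20 g) were infected intravenously with 2×10^6 P. berghei AS parasitized red cells. Drug in 5% dextrose was given iv, 0.2 mL, at 2 h (day 0) and on days 1, 2, 3 and 4 post-infection. Day-5 Giemsa-stained blood films were counted, and results were expressed as % inhibition of mean group parasitaemia versus the untreated group.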

Plasmodium berghei [10] = test: Antiparasitemia activity against Plasmodium berghei infected mice (Mus musculus) at 100 mg/kg peroral dose for 4 days; format: functional; details: route oral; how it was run: as §2
Plasmodium berghei [11] = test: Antiparasitemia activity against Plasmodium berghei infected mice (Mus musculus) at 10 mg/kg intravenous dose for 4 days; format: functional; how it was run: as §3

SMILES | IC50 (Plasmodium falciparum [1]) [µM] | IC50 (Plasmodium falciparum [2]) [µM] | IC50 (Plasmodium falciparum [3]) [µM] | CC50 (KB) [µM] | Ratio CC50/IC50 [4] | Ratio CC50/IC50 [5] | Ratio CC50/IC50 [6] | Activity (Plasmodium berghei [7]) [%] | Activity (Plasmodium berghei [8]) [%] | Activity (Plasmodium berghei [9]) [%] | Activity (Plasmodium berghei [10]) [%] | Activity (Plasmodium berghei [11]) [%]
CN(N)c1ncnc2[nH]cnc12 | 508 | 478 | 419 |  |  |  |  |  |  |  |  | 
CON(C)c1ncnc2[nH]cnc12 | > 613 | > 613 | > 613 |  |  |  |  |  |  |  |  | 
CON(C)c1ncnc2c1ncn2[C@@H]1O[C@H](CO)[C@@H](O)[C@H]1O | 21.8 | 12.5 | 25.2 | 15.3 | <1 | 1.2 | <1 |  |  |  |  | 
OC[C@H]1O[C@@H](n2cnc3/c(=N\O)[nH]cnc32)[C@H](O)[C@@H]1O | 11.6 | 6.9 | 8.56 | 44.3 | 3.8 | 6.4 | 5.2 |  |  |  |  | 
Nc1nc2c(ncn2[C@@H]2O[C@H](CO)[C@@H](O)[C@H]2O)/c(=N\O)[nH]1 | 16 | 10.8 | 13.3 | 281 | 17.5 | 25.9 | 21.1 |  |  |  |  | 
NNc1ncnc2c1ncn2[C@@H]1O[C@H](CO)[C@@H](O)[C@H]1O | 13.3 | 7.48 | 7.92 | 2.26 | <1 | <1 | <1 |  |  |  |  | 
CO/N=c1/[nH]cnc2c1ncn2[C@@H]1O[C@H](CO)[C@@H](O)[C@H]1O | 11.4 | 20.6 | 9.87 | 6.16 | <1 | <1 | <1 |  |  |  |  | 
CO/N=c1/[nH]c(N)nc2c1ncn2[C@@H]1O[C@H](CO)[C@@H](O)[C@H]1O | 232 | 184 | 225 | 784 | 3.4 | 4.3 | 3.5 |  |  |  |  | 
Nc1nc2c(ncn2[C@@H]2O[C@H](CO)[C@@H](O)[C@H]2O)/c(=N\OCc2ccccc2)[nH]1 | 183 |  | 126 |  |  |  |  |  |  |  |  | 
c1ccc(CO/N=c2/[nH]cnc3[nH]cnc23)cc1 | 400 |  | 352 |  |  |  |  |  |  |  |  | 
NNc1nc(N)nc2[nH]cnc12 | 189 | 109 | 89.3 | 1000 | 5.3 | 9.2 | 11.2 |  |  |  |  | 
CO/N=c1/[nH]cnc2[nH]cnc12 | 98.9 | 354 | > 606 | 1260 | 12.7 | 3.6 | 2.1 |  |  |  |  | 
C=CCO/N=c1/[nH]cnc2c1ncn2[C@@H]1O[C@H](CO)[C@@H](O)[C@H]1O | 3.31 |  | 34 |  |  |  |  |  |  |  |  | 
OC[C@H]1O[C@@H](n2cnc3/c(=N\OCc4ccccc4)[nH]cnc32)[C@H](O)[C@@H]1O | 13.2 |  | 14.2 | 889 | 67.6 |  | 62.6 |  |  |  |  | 
CON(C)c1nc(N)nc2c1ncn2[C@@H]1O[C@H](CO)[C@@H](O)[C@H]1O | > 306 | > 306 | > 306 |  |  |  |  |  |  |  |  | 
ONc1ncnc2[nH]cnc12 | 7.48 | 10.2 | 5.57 | 1490 | 199 | 146 | 267 | 3.9 | 1.8 |  |  | 
c1ccc(NNc2ncnc3[nH]cnc23)cc1 | 19.3 |  | 19.8 | 167 | 8.64 |  | 8.43 |  |  |  |  | 
NNc1ncnc2[nH]cnc12 | 23.1 | 22.1 | 18.8 | 49.3 | 2.1 | 2.2 | 2.6 |  |  |  |  | 
CN(N)c1nc(N)nc2[nH]cnc12 | > 558 | > 558 | > 558 |  |  |  |  |  |  |  |  | 
Nc1nc2[nH]cnc2/c(=N\O)[nH]1 | 27.8 | 9.03 | 16.8 | 45 | 1.6 | 5 | 2.7 |  |  |  |  | 
CO/N=c1/[nH]c(N)nc2[nH]cnc12 | 428 | 435 | > 555 |  |  |  |  |  |  |  |  | 
CN(N)c1ncnc2c1ncn2[C@@H]1O[C@H](CO)[C@@H](O)[C@H]1O | 72.7 | 35.4 | 22.5 | 101 | 1.4 | 2.9 | 4.5 |  |  |  |  | 
NNc1nc(N)nc2c1ncn2[C@@H]1O[C@H](CO)[C@@H](O)[C@H]1O | 10.2 | 10 | 12.2 | 1360 | 134 | 136 | 112 | 22.3 | 14 | 43.9 | 26.8 | 
CN(N)c1nc(N)nc2c1ncn2[C@@H]1O[C@H](CO)[C@@H](O)[C@H]1O | 2.27 | 3.6 | 0.29 | 1480 | 533 | 410 | 5008 | 12.3 | 28.3 | 14 | 4.8 | 
OC[C@H]1O[C@@H](n2cnc3c(NNc4ccccc4)ncnc32)[C@H](O)[C@@H]1O | 14.2 |  | 11 | 109 | 7.68 |  | 9.9 |  |  |  |  | 
CCN(CC)CCCC(C)Nc1ccnc2cc(Cl)ccc12 (centres undefined) [CHLOROQUINE] |  |  |  | 187 |  |  |  |  |  |  |  | 100
COc1cc([C@@H]2c3cc4c(cc3[C@H](O)[C@H]3COC(=O)[C@H]23)OCO4)cc(OC)c1OC [PODOFILOX] |  |  |  | 0.048 |  |  |  |  |  |  |  | 
CCc1nc(N)nc(N)c1-c1ccc(Cl)cc1 [PYRIMETHAMINE] |  |  |  |  |  |  |  | 100 | 100 |  |  | 
